{"source": "paper PMC2200097", "about": "(The Journal of Cell Biology, 1993)", "molecules": {"B1": {"name": "peptide 256 (…) (peptide)", "peptide": "GGWSHWSPWSS"}, "B2": {"name": "ovalbumin: irrelevant control protein (protein)", "chain": "MGSIGAASMEFCFDVFKELKVHHANENIFYCPIAIMSALAMVYLGAKDSTRTQINKVVRFDKLPGFGDSIEAQCGTSVNVHSSLRDILNQITKPNDVYSFSLASRLYAEERYPILPEYLQCVKELYRGGLEPINFQTAADQARELINSWVESQTNGIIRNVLQPSSVDSQTAMVLVNAIVFKGLWEKAFKDEDTQAMPFRVTEQESKPVQMMYQIGLFRVASMASEKMKILELPFASGTMSMLVLLPDEVSGLEQLESIINFEKLTEWTSSNVMEERKIKVYLPRMKMEEKYNLTSVLMAMGITDVFSSSANLSGISSAESLKISQAVHAAHAEINEAGREVVGSAEAGVDAASVSEEFRADHPFLFCIKHIATNAVLFFGRCVSP"}}, "key": {"[1]": {"target": "human plasma fibronectin (Homo sapiens, UniProt P02751)", "sequence (P02751 306-608 limits assumed)": "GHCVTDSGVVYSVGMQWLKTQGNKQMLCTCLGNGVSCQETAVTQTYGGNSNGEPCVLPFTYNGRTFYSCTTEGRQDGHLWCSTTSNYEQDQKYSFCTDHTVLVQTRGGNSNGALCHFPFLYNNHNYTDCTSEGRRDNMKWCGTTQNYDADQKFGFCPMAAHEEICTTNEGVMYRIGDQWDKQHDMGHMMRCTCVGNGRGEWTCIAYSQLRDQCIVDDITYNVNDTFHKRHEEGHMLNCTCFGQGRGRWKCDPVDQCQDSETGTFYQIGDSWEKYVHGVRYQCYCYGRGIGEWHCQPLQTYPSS", "assay": "Direct binding of [125I]fibronectin to immobilized peptides", "details": "solid phase assay, labeled fibronectin"}, "[2]": {"target": "fibronectin (Homo sapiens, UniProt P02751)", "sequence (P02751 306-608 limits assumed)": "as above", "format": "binding", "details": "for Inhibition of fibronectin binding to immobilized peptide GGWSHW, in words: soluble peptide or protein as inhibitor; for IC50 for competition of [125I]fibronectin binding to peptide GGWSHW: irrelevant proteins as inhibitors", "how_it_was_run": "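Wells were incubated 2 h at 25°C with [¹²⁵I]human plasma fibronectin (0.2 μg/ml final per methods; 0.5 μg/ml per legends) plus serial dilutions of soluble inhibitors. Wells were washed three times with DPBS, cut out and counted. Duplicates; percent of specific binding without inhibitor.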"}, "[3]": {"target": "peptide GGWSHW (Homo sapiens, UniProt P07996)", "format": "binding", "details": "detection with antibody 191; wells coated with 50 μg/ml GGWSHW", "how_it_was_run": "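Peptide GGWSHW (50 μg/ml) was coated on microtiter wells and blocked with 1% BSA. Wells were incubated with graded concentrations of unlabeled intact fibronectin, the 30-kD proteolytic gelatin-binding domain or the 120-kD proteolytic cell-binding fragment. After washing, bound protein was detected sequentially with 5 μg/ml monoclonal antibody 191 and ¹²⁵I-goat anti-IgG, then counted. Values are mean ± SD of duplicates.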"}, "[4]": {"target": "human plasma fibronectin (human)", "assay": "radioligand binding"}, "[5]": {"tested_on": "melanoma cells", "details": "murine lung colonization assay; ref Tuszynski et al., 1992; cited from earlier work"}, "[6]": {"target": "peptide 300 (GGWSHW) (human)", "assay": "radioligand binding"}, "[7]": {"target": "peptide 300 (GGWSHW) (human)"}}, "data": [{"molecule": "GGWGPW [compound 318]", "values": [{"measurement": "Fibronectin binding to immobilized peptide, in words", "setting": "[1]", "value": "inactive"}]}, {"molecule": "fibronectin", "values": [{"measurement": "Inhibition of fibronectin binding to immobilized peptide GGWSHW, in words", "setting": "[2]", "value": "competed"}, {"measurement": "Half saturation of binding to immobilized peptide GGWSHW", "setting": "[3]", "value": 0.7, "unit": "µg/mL"}]}, {"molecule": "peptide 340 (AAWSHW)", "values": [{"measurement": "IC50", "setting": "[4]", "value": "> 300", "unit": "µM"}]}, {"molecule": "CSVTCG", "values": [{"measurement": "Inhibition of metastasis of melanoma cells, in words", "setting": "[5]", "value": "inhibit"}]}, {"molecule": "DGWSPW (DGWCSPW) [compound 317]", "values": [{"measurement": "Fibronectin binding to immobilized peptide, in words", "setting": "[1]", "value": "inactive"}]}, {"molecule": "CSTSCG", "values": [{"measurement": "Inhibition of metastasis of melanoma cells, in words", "setting": "[5]", "value": "inhibit"}]}, {"molecule": "40-kD recombinant fragment of fibronectin with the same amino terminus as the 28-kD fragment (domain or fragment)", "values": [{"measurement": "fold less active as inhibitor than the 33-kD fragment", "setting": "[6]", "value": 10, "unit": "fold"}]}, {"molecule": "transferrin: irrelevant control protein [reference compound]", "values": [{"measurement": "IC50 for competition of [125I]fibronectin binding to peptide GGWSHW", "setting": "[2]", "value": "> 200", "unit": "µg/mL"}]}, {"molecule": "fetuin: irrelevant control protein [reference compound]", "values": [{"measurement": "IC50 for competition of [125I]fibronectin binding to peptide GGWSHW", "setting": "[2]", "value": "> 200", "unit": "µg/mL"}]}, {"molecule": "30-kD proteolytic gelatin-binding domain of fibronectin (domain or fragment)", "values": [{"measurement": "half saturation", "setting": "[7]", "value": 15, "unit": "µg/mL"}]}, {"molecule": "thrombospondin: human platelet thrombospondin, extracellular matrix glycoprotein", "values": [{"measurement": "Inhibition of fibronectin binding to immobilized peptide GGWSHW, in words", "setting": "[2]", "value": "competed"}]}, {"molecule": "B1", "values": [{"measurement": "IC50", "setting": "[4]", "value": "> 300", "unit": "µM"}]}, {"molecule": "B2", "values": [{"measurement": "IC50 for competition of [125I]fibronectin binding to peptide GGWSHW", "setting": "[2]", "value": "> 200", "unit": "µg/mL"}]}]}
